Results as given in the RNAGym collection of RNA variant scans (doi:10.1126/science.aae0568).
Fewer inactive variants are shown than the library holds.

B1: tRNA (parent)
chain: GUUCCGUUGGCGUAAUGGUAACGCGUCUCCCUCCUAAGGAGAAGACUGCGGGUUCGAGUCCCGUACGGAACG

Variants of: B1
Test: yeast fitness relative to wild type (ratio to wild type); higher = fitter; tRNA-Arg(CCU), competitive growth, 37 C, YPD
Outline: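 Amplicons of the tRNA-Arg(CCU) gene were sequenced, 100-nucleotide paired-end, from the start population and from each end population of a pooled yeast competition. The competition, in six parallel replicates, lasted 24 hours in YPD at 37°C. Fitness relative to wild type was calculated from changes in genotype frequencies. Genotypes had to have ≥ 100 starting reads, and estimates < 0.5 were set to 0.5.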

Compared with GUUCCGUUGGCGUAAGGGUAACGCGUCUCCCUCCUAAGGAGAAGACUGGGGGUUCGAGUCCCGUACGGAACG [U16G C49G], GUUCCGUUGGCGUAAUGGUUACGCGUCUCCCUCCUAAGGAGAUGACUGCGGGUUCGAGUCCCGUACGGAACG [A20U A43U] is higher in yeast fitness: 0.636 for the first, 0.905 for the second.

Compared with GUUCCGUUGGCGUAAUGGUAACGCGUCUCUCUACUAAGGAGAAGACUGCCGGUUGGAGUCCCGUACGGAACG [C30U C33A G50C C55G], GUUCAGUUGGCGUAAUGGUAACGCGUCGCCCUCCUAAGGAGAAGACUGCGGGUUCGAGUCCCGUACGGAACG [C5A U28G] is higher in yeast fitness: ≤ 0.5 for the first, 0.609 for the second.

First: GUUCCGUUGGCGUGAUGGUAACGUGUCUCCCUCCUAAGGAGAAGACUGCGGGUUCGAGUCCCGUACCGAACG [A14G C24U G67C]
Second: GUUCCGUUGGCGUAAUGCUAACGCGUCUCCCUCCUAAGGAGACGACUGCGGAUUCGAGUCCCGUACGGAACG [G18C A43C G52A]
The yeast fitness of the first is higher: 0.54 for the first, 0.502 for the second.

Going from GUCCCGUUGGCGUAAUGGUAACGUGCCUCCCUCCUAAGGAGAAGACUGCGGGUUCGAGUCCCAUGCGGAACG [U3C C24U U26C G63A A65G] to GUUCCGUUGGCGUAAUGGUAACGCGUCUCCCUCCUAAGGAGAAGACUGCGGGUUCGAGUCCCGUGCGGACCG [A65G A70C], the yeast fitness rises from ≤ 0.5 to 0.889.

Going from GUUCGGUUGGUGUAAUGGUAACGCCUCUCCCUCCUAAGGAGAAGACUGCGGUUUCGAGUCCCGUACGGACCG [C5G C11U G25C G52U A70C] to GUUUCGUUGACAUAAUGGUAACGCGUCUCCCUCCUAAGGAGAAGACUGCGGGUUCGAGUCCCGUACGGAACG [C4U G10A G12A], the yeast fitness rises from ≤ 0.5 to 0.653.

Compared with GUUCCGUUAGCGUAAUGGUAACGCGUCUCCCUCCUAAGGAGAAGACUGUGGGUUCGAGUCCCGUUCGGAACG [G9A C49U A65U], GUUCCGUUGGCGUAAUGGUAACGCGUCCCUCUCCUAAGGAGAAGCCUGCGGGUUCGAAUCCCGUACUGAACG [U28C C30U A45C G58A G67U] is lower in yeast fitness: 0.651 for the first, ≤ 0.5 for the second.

Compared with GUUCUGUUGGCGUAAUGGUAACGCGUCUUCCUCCUAAGGAGAAGUCUGCGGGUUCGAGUCCCGUACGGAACG [C5U C29U A45U], GUUCCGUUGGUGUAAUGGUAACGCGUCUCCCUCCUAAGGAGAACACUGCGGGUUCGAAUCCCGUACGGAACG [C11U G44C G58A] is lower in yeast fitness: 0.924 for the first, 0.712 for the second.

First: GUUCCGUUGGCGUAAUGGUAACGCGUCUCCCUCAUAAGGAGAAGACUGCGGGUUCGUGUCCCGUACGGAACG [C34A A57U]
Second: GUUCCGUUGGCGUAAUGGUAUCGCGUCUCCCUCCUAACGAGAAGACUGCGGGUUCGAGUCCCGUCCGGAACG [A21U G38C A65C]
The yeast fitness of the first is higher: 0.529 for the first, ≤ 0.5 for the second.

Compared with GUUCCGUUGGCAUAAUGGUAACGCGUCUCCCUCCUAAGGAGAAGAUUGCGGGUUCGAGUCCCGUUCGGAACG [G12A C46U A65U], GUUCCGUUGCCGUAAUGGUAACGCGUCUCCGCCCUUAGGAGAAGACUGCGGGUUCGUGUGCCGUACGGAACG [G10C C31G U32C A36U A57U C60G] is lower in yeast fitness: 0.998 for the first, ≤ 0.5 for the second.

GUUCCGUUGGCGUAAUGGUAACCCGUCUCCGUACUAAGGAGAAGACUGCGGGUUCGUGACCCAUACGGAACG [G23C C31G C33A A57U U59A G63A] and GUUCGGUUGGCGUAAUGGUAACGCGUCUCCCUCCUAUGGAGAAGACUGGGGGUUCGAGUCCCGUACGGAACG [C5G A37U C49G] cannot be ordered by yeast fitness: ≤ 0.5 for the first, ≤ 0.5 for the second.

Going from GUUCCGUUGGCGUAAAGGUAACGCGCCUCCAUACCAAGGAGAAGACAGCGGGUUCGAGUCCCGUACGGAACG [U16A U26C C31A C33A U35C U47A] to GUUCCCUUGGCGUAAUGGUGACGCGUCUCCCUCCUAAGGAGAAGUCUGCGGGUUCGAGUCCCGUACGGAACG [G6C A20G A45U], the yeast fitness rises from ≤ 0.5 to 0.507.

GUUCCGUUGGCGUAAUGGUAACGCGUCUCCCUCCUAAGGAGAAGACUCCGGCUUCGAGUCCGGUACGGAACG [G48C G52C C62G] and GUUCCGUUGGCGUAAUGGUAACGCGUCCCCCUCCUAAGGAGAAGACUGCGGGUUCGAUUCCCGUGCAGAACG [U28C G58U A65G G67A] cannot be ordered by yeast fitness: ≤ 0.5 for the first, ≤ 0.5 for the second.

GUUCCAUUGGAGUAAUGGUAACGCGUCUCCCUCCUAAGGAGAAGAAUGCGGGUUCGGGUCCCGUACGGAACG [G6A C11A C46A A57G] and GUUCCGUUGGCGUAAUGGUAAGGCGUCUCCCUCCCAAGGAGAAGACUGCCGGUUCGAGUCCCGUACGGAACG [C22G U35C G50C] cannot be ordered by yeast fitness: ≤ 0.5 for the first, ≤ 0.5 for the second.

First: GAUCCGUUGGCGUAAUGGUAACGCGUCUCCCCCCUAAGGAGAAGACUGCGGGUUCGAGUCCCGUACGGAACG [U2A U32C]
Second: GUUCCGUUGGCGUAGUGGUAACGCGUCUCCCUCCUAAGAAGAAGACUGCGGGUUCGAGUCCCGUACGGACCG [A15G G39A A70C]
The yeast fitness of the first is higher: 0.954 for the first, 0.742 for the second.

First: GUUCCGUUGGCGUAAUGGUAACGCGUCACCCUCCUAGGGACAAGACUGCGGGUUCGAGUCCCGUACGGAACG [U28A A37G G41C]
Second: GUUCCGUUGGCGUAAAGGUAACCCGACUUCCUCCUAAGGAGUAGACUACGGGUUCGAGUCCCGUACGGAACG [U16A G23C U26A C29U A42U G48A]
The yeast fitness of the first is lower: ≤ 0.5 for the first, 0.557 for the second.

Going from GUUCCGUUGGCGUAAUGGUAACGCGUCUCCCCCCUAAGGAGAAGACUGCGGGUUUGAGUCCCGUACGGUACG [U32C C55U A69U] to GUUCCGUUGGCGUAAUGGAAACGCGUCUCCCUCCUCAGGGGAAGACUGCGGGUUCGCGUCCCGUACGGAACG [U19A A36C A40G A57C], the yeast fitness falls from 0.55 to ≤ 0.5.

GUUCCGUUGGCGUAUUGGUCACGCGUCUCCCUCCUAAGGAGAAGACUACGGGUUCGAGUCCCGUACGGCACG [A15U A20C G48A A69C] and GGUCCGUUGGCGUAAUGGUAACGCGUCUCCCUCCUUAGGAGAAGACUGCGGGUUCGAGUCCCGUACACAACG [U2G A36U G67A G68C] cannot be ordered by yeast fitness: ≤ 0.5 for the first, ≤ 0.5 for the second.

Compared with GUUCCGUUGGCGUAAUGGUAACGCGUCUCCUUCCUAAGGAGAAGACGGCGGGUUCGACUCCUGUACGGAACG [C31U U47G G58C C62U], GUUCCGUUGGCGUAUUGGUAACCCGUCGCCCCCCUUAAGAGAAGACUGCGGGUUAGAGUCCCGUACGGAACG [A15U G23C U28G U32C A36U G38A C55A] is higher in yeast fitness: 0.552 for the first, 0.689 for the second.

Going from GUUCCGUUGGCGUUAUGGUACCGCGUCUUCCUCCUAAGGAGAAGACUGCGGGUUCGAGUCCCGUACGGAACG [A14U A21C C29U] to GUUCCGUUGGCGUAAUGGUAAUGCGUUUCCCUACUAAGGAGAAGACUGCGGGUUCGAGUCCCGUACGGAACG [C22U C27U C33A], the yeast fitness falls from 0.538 to ≤ 0.5.
